Tests used:
[1] = target: T1, Glucocorticoid receptor (Homo sapiens, UniProt P04150); assay: Antagonist activity against the Glucocorticoid Receptor (GR); assay type: functional
T1 sequence (P04150 whole entry): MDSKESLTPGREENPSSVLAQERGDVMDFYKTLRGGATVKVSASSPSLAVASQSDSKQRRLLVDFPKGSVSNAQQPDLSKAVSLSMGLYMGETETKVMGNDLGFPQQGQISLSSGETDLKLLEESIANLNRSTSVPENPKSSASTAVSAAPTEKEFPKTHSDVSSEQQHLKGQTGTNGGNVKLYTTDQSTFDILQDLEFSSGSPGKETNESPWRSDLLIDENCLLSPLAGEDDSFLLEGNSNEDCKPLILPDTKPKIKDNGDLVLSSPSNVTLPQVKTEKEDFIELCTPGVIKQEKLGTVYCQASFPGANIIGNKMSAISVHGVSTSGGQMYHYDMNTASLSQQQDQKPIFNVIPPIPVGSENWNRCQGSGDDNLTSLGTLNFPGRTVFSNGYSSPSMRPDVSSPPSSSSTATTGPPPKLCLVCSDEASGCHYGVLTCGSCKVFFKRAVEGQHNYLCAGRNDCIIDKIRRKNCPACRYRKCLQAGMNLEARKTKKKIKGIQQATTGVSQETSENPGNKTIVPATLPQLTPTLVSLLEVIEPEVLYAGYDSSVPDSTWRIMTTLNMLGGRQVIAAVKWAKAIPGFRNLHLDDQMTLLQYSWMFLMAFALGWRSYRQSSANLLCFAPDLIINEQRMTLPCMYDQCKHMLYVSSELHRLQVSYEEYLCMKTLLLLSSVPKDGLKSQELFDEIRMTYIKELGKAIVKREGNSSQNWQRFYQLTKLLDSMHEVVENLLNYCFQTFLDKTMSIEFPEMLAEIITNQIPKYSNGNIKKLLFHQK

[2] = target: Estrogen receptor (Homo sapiens, UniProt Q92731+P03372); assay: Antagonist activity against the Estrogen Receptor (ER); assay type: functional
[3] = target: T2, Progesterone receptor (Rattus norvegicus) (UniProt Q63449); assay: Inhibitory activity against progesterone receptor (PR) in ovariectomized mature female rat decidualization model; assay type: functional
T2 sequence (whole entry): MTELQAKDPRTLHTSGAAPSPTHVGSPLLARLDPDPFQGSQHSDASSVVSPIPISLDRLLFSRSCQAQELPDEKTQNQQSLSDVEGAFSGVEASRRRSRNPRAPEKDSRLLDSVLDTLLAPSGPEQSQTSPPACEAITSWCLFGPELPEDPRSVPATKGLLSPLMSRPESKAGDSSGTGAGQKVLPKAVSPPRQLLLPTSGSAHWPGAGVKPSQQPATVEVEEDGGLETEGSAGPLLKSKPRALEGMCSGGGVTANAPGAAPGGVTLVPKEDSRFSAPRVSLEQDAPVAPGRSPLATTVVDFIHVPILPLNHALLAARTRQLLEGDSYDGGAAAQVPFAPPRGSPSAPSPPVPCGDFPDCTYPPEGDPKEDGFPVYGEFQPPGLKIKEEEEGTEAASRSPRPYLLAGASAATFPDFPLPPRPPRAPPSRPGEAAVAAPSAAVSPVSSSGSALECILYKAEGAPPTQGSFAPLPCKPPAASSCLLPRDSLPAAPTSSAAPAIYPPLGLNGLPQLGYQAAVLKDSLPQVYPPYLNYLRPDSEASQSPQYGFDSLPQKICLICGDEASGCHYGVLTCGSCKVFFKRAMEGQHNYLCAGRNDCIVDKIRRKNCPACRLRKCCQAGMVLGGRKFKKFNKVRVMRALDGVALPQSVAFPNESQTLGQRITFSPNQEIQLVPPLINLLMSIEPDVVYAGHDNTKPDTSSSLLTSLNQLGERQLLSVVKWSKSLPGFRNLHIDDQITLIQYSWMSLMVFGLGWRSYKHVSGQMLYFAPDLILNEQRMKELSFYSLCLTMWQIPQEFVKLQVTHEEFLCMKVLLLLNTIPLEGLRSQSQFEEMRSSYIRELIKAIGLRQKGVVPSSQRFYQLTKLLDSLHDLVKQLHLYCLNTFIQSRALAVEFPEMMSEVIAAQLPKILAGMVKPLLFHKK
Method in brief: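 Ovariectomized mature rats dosed orally for 7 days, with progesterone 5.6 mg/kg SC given alongside; vehicle-only controls. Decidual response (D/C) measured 24 h after the final treatment, seven animals per point. ED50 averaged from at least duplicate determinations.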

[4] = target: T2, Progesterone receptor (Rattus norvegicus); assay: inhibitory activity against progesterone receptor (PR) in ovariectomized mature female rat complement C3 model; assay type: functional
Method in brief: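 Adult ovariectomized rats given oral doses; read-out is reversal of progestin down-regulation of estrogen-induced complement C3 synthesis in uterine epithelium. ED50 averaged from at least duplicate determinations.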

[5] = target: T3, Progesterone receptor (Homo sapiens, UniProt P06401); assay: Antagonist activity against progesterone receptor (PR) in an alkaline phosphatase assay in the T47D human breast carcinoma cell line; assay type: functional, cell-based
T3 sequence (P06401 whole entry): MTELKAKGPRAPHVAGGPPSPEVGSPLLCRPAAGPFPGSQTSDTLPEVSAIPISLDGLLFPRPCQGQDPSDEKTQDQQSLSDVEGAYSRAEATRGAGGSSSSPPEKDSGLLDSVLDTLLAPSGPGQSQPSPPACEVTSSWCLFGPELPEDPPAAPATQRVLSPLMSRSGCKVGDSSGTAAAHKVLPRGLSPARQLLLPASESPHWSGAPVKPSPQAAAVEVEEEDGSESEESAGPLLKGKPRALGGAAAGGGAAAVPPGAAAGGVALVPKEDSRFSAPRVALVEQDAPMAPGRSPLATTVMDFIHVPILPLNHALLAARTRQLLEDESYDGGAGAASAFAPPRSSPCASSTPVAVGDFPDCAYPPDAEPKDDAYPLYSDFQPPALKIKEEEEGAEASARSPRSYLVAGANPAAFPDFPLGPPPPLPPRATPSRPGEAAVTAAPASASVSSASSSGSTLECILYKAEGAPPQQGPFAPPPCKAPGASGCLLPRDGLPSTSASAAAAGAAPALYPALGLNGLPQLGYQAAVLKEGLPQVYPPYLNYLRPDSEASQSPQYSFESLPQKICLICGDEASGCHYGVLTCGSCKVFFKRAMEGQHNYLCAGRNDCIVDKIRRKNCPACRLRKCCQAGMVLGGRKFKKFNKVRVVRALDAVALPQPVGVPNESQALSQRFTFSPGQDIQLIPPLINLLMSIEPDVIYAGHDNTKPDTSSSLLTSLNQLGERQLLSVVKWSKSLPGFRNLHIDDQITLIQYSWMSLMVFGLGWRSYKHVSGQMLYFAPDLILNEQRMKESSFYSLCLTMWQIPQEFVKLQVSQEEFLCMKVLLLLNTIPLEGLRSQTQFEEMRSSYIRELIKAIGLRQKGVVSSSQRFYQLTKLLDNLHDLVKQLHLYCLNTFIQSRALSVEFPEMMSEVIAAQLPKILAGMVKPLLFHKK

[6] = target: T3, Progesterone receptor; assay: Agonist activity against progesterone receptor (PR) in an alkaline phosphatase assay in the T47D human breast carcinoma cell line; assay type: functional, cell-based
Method in brief: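 T47D human breast carcinoma cells scored for PR agonism via alkaline phosphatase read-out; EC50 taken as the mean of at least duplicate determinations.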

[7] = target: T3, Progesterone receptor; assay: Antagonist activity against the Progesterone Receptor (PR); assay type: functional
Method in brief: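 Antagonism run in CV-1 cells co-transfected with hPR and PRE-luciferase plasmids, with luciferase read-out; IC50 taken as the mean of at least duplicate determinations.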

Row | Compound | IC50 [1] | IC50 [2] | ED50 [3] | ED50 [4] | IC50 [5] | EC50 [6] | IC50 [7]
1 | CC1(C)OC(=O)Nc2ccc(-c3ccc(F)c(Cl)c3)cc21 | 2580 nM | > 10000 nM | 1 mg/kg | 2.5 mg/kg | 23 nM |  | 
2 | CC1(C)OC(=O)Nc2ccc(-c3csc(C#N)c3)cc21 | 1860 nM |  | 1.7 mg/kg |  |  | 61.1 nM | 6.7 nM
3 | CC1(C)OC(=O)Nc2ccc(-c3cc(F)cc(C#N)c3)cc21 | 1760 nM | > 10000 nM | 0.3 mg/kg | 1 mg/kg |  | 90 nM | 15.9 nM
4 | CC1(C)OC(=O)Nc2ccc(-c3coc(C#N)c3)cc21 | > 10000 nM |  | 0.9 mg/kg |  | 8 nM |  | 40.2 nM

From ChEMBL document CHEMBL1135816, “6-Aryl-1,4-dihydro-benzo[d][1,3]oxazin- 2-ones: a novel class of potent, selective, and orally active nonsteroidal progesterone receptor antagonists” (J Med Chem, 2002)
